Screens deposited in PubChem BioAssay by several laboratories.
Rows were chosen to be rich in hits. Some 1.6% of all compounds tested hit in one or more screens of this group.
Platelet DG rel = modulates dense granule release in human platelets; inhibition, %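 (compounds screened at 7.5 µM in platelet-rich plasma)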; hit rate 0.22% among 300,000; human platelet-rich plasma, SFLLRN dense granule ATP release, luminescence;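 active means mean replicate score, as percent of positive control, at or above 50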
PPC-1+TRAIL kill = compounds killing PPC-1 cancer cells with TRAIL present (potentiator screen, no TRAIL-free arm). PPC-1 cells + TRAIL, ATPLite viability luminescence. cell killing (% activity), % at 4 µM or 5 µM. hit rate 0.41% among 220,000. AID 1443;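 active means cell killing above 50% in the first pass at 4 µM, then a duplicate retest at 5 µM averaging 50% or more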
FLuc inh counter = inhibits firefly luciferase, flagging false hits in luciferase inhibition screens; P08659; ATPLite firefly luciferase biochemical luminescence, 10 min; inhibition, % at 10 µM; hit rate 1.5% among 200,000; AID 1006;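 active means inhibition above about 50% when tested at 10 µM, limit read from the data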
Target sequence (P08659 whole entry, looked up): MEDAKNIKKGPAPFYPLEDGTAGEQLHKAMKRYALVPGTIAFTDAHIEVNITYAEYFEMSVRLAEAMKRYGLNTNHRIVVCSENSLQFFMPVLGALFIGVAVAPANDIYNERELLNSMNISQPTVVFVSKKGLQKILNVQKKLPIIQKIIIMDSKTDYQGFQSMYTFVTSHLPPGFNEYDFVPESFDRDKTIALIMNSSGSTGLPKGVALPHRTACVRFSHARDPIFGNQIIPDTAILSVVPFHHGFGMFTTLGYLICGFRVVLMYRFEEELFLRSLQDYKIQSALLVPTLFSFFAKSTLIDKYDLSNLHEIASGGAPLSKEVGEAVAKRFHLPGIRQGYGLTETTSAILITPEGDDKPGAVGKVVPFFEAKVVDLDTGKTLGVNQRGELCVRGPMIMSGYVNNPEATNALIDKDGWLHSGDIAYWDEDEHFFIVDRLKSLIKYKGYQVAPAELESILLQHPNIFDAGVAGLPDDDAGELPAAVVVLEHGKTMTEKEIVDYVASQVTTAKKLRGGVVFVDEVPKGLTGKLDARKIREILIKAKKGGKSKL
TRAIL sens C8 = caspase-8 TRAIL sensitization | AID 624354 | NB7+C8 cells + TRAIL, ATPlite viability luminescence | inhibition (viability loss, TRAIL sensitization), % at 10 µM | hit rate 1% among 360,000;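 active means compounds causing at least 50% loss of cell viability in the single-dose screen, relative to plate controls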
FLuc act counter = affects firefly luciferase, flagging false hits in luciferase stimulation screens. ATPlite luciferase biochemical, luminescence, 10 min; 0 = ATP-free wells, 1 = DMSO control. 200,000 tested, under 10 active. P08659. activation factor at 10 µM;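 active means luciferase activation factor, scaled between plate controls, of at least 2 with compound at 10 µM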
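System: Luciferase/luciferin detection reagent, cell-free biochemical luciferase assay | Medium: PBS buffer for ATP | Dosing: Test compounds dosed from 2 mM stocks in 100% DMSO | Timing: 10 min at ambient temperature | Signal: Luminescence measurement of luciferase light output | Evaluation: Luciferase activation, seen as luminescence increase over controls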
Hits are given with their value; i = inactive; nt = no result given.

SMILES	Platelet DG rel	PPC-1+TRAIL kill	FLuc inh counter	TRAIL sens C8	FLuc act counter
Fc1cccc(C2NN=C(c3ccccc3)S2)c1 (stereo not drawn)	i	i	67	55	i
CC(C)n1cnc2c(Nc3ccc(F)c(Cl)c3)nc(NCCO)nc21	i	nt	nt	i	nt
COc1cccc(C=Nc2ccc3c(c2)OCCO3)c1O	i	i	96	i	i
COc1ccc(C=NNC(=O)NN=Cc2ccc(OC)c(OC)c2)cc1OC	nt	nt	nt	72	nt
CCc1nc2ccc(C(=O)NCCOc3ccc(OC)cc3)cn2c1N(C=O)Cc1ccc(OC)cc1	nt	nt	nt	i	nt
Cc1ccc(NC(=O)Nc2ccc3c(c2)nc(C)n3C)cc1	i	i	74.2	i	i
CCOC(=O)[C@]12CCCC=C1N(CCc1ccc(OC)c(OC)c1)C(=O)[C@H](CC(=O)N1CCSCC1)C2	nt	nt	nt	i	nt
COc1cccc(/C=C2\SC(=S)N(CCCC(=O)N(CCO)c3ccccc3)C2=O)c1	i	nt	nt	61	nt
O=c1cc(CN2CCN(c3ccccc3O)CC2)nc2sccn12	72	i	i	i	i
CCOC(=O)c1sc(NC(=O)c2ccc(C)o2)nc1C	i	i	69.0	i	i
O=C(O)c1cccc(COc2ccc3c(c2)CCC3)c1	i	i	nt	62.7	nt
COC(=O)C1(C(=O)OC)c2ccccc2N(S(=O)(=O)c2ccc(C)cc2)C1CC(C)=O (stereo not drawn)	nt	nt	nt	i	nt
CCCS(=O)(=O)NC(=O)C1(C)CCCN(C(=O)c2ccccc2C(F)(F)F)C1 (stereo not drawn)	nt	nt	nt	i	nt
CCCc1cc(=O)[nH]c(SCc2cc(C(=O)OC)c(C)o2)n1	i	i	i	i	i
CN(C(=O)c1ccc(NC(=O)Cc2ccc(NC(=O)C3CCCN(S(=O)(=O)c4cccc([N+](=O)[O-])c4)C3)cc2)cc1)C1CCCC1 (stereo not drawn)	nt	nt	nt	i	nt
COc1ccc2nc(NN=C(C)c3ccccn3)cc(C)c2c1	nt	nt	nt	69.4	nt
Cc1ccc(-n2cc(C(=O)c3ccccc3O)cn2)cc1	i	i	68	60	i
Nc1n[nH]c(=S)n1/N=C1/C(=O)Nc2ccccc21	nt	i	69.9	i	i
Clc1ccc(/C=N/Nc2nnc(-c3ncc[nH]3)c3ccccc23)cc1	i	i	74.9	54.0	i
O=S(=O)(Nc1nc2ccccc2nc1N1CCc2ccccc2C1)c1ccc(Br)cc1	nt	56	i	61	i
COCCNc1cc(C)nc2cc(-c3ccc(C)cc3)nn12	i	i	i	i	i
O=C(CCCN1CCC(C(O)c2ccc(F)cc2)CC1)c1ccc(F)cc1 (stereo not drawn)	nt	nt	nt	i	nt
O=C(NCCCN1CCOCC1)c1ccc(/C=C2\Oc3ccccc3N(Cc3ccccc3F)C2=O)cc1	i	nt	nt	i	nt
COC(=O)[C@]12CCCCC=C1N(Cc1cccc3ccccc13)C(=O)[C@H](CC(=O)NCc1cccc(C(F)(F)F)c1)C2	nt	nt	nt	i	nt
O=C1Nc2ccc(Br)cc2/C1=C/C(=O)c1ccc2c(c1)OCO2	i	i	nt	i	nt
SMILES	Platelet DG rel	PPC-1+TRAIL kill	FLuc inh counter	TRAIL sens C8	FLuc act counter
CCC(CC)C(=O)N(C)c1c(C)nc2c(OCC3CCCCC3)cccn12	nt	nt	nt	i	nt
CCn1ccc(C(=O)Nc2ccccc2Cl)n1	i	i	i	i	i
CCC(C)c1ccc(NC(=O)c2ccco2)cc1 (stereo not drawn)	i	nt	nt	73.4	nt
CSc1ccc(CNC(=O)Cc2ccc(NC(=O)C3=C(C)OCCS3)cc2)cc1	i	nt	nt	59	nt
COc1ccc(C(C(=O)NC(C)(C)C)n2c(-c3ccc(-c4ccccc4)cc3)nc3ccccc32)cc1 (stereo not drawn)	nt	nt	nt	i	nt
Cc1ccccc1NC(=O)CSc1nnc(CNC(=O)c2ccc3c(c2)OCO3)n1C	i	nt	nt	i	nt
[O-][N+]1=c2ccc(Nc3ccccc3)cc2=NC12CCCCC2	i	i	i	69	i
COc1ccccc1N1CCN(C(=O)N2CCOCC2)CC1	i	i	i	i	i
COc1cc2nc(N3CCNCC3)nc(N)c2cc1OC	i	i	i	53	i
O=C(NCC1CC1)c1ccc(-n2ccnc2)c2ccoc12	nt	nt	nt	i	nt
Cc1ccc(N2Cc3ccccc3C2=O)cc1	i	nt	nt	58	nt
CCOC(=O)c1cc2cc(OC)ccc2nc1C	66	i	i	i	i
COc1ccc(NC(=O)Nc2cccnc2)cc1	i	i	58.0	i	i
O=C(Nc1ccc(N2CCCC2)c(Cl)c1)c1cccs1	i	i	66.0	i	i
COCCN(C(=O)COC(=O)c1ccc2c(c1)OCO2)c1c(N)n(Cc2ccccc2)c(=O)[nH]c1=O	nt	nt	nt	i	nt
Cc1[nH]n(-c2nc(-c3ccc(Cl)cc3)cs2)c(=O)c1N=Nc1ccc(O)cc1	i	i	i	80	i
C#CCNC(=O)C[C@@H]1C[C@@]2(C(=O)OC)CCCCC=C2N(Cc2ccc3c(c2)OCO3)C1=O	nt	nt	nt	i	nt
N#Cc1ccc(-c2cccc3nccn23)cc1	nt	nt	nt	i	nt
Nc1nc(N)c2cc(Sc3cccc(C(F)(F)F)c3)ccc2n1	nt	nt	nt	73	nt
Cn1c(=N)n(CC(=O)c2ccc(F)cc2)c2ccccc21	nt	nt	nt	80.3	nt
Cc1cccc(C(O)c2ncc(-c3ccccc3)[nH]2)c1C (stereo not drawn)	nt	nt	nt	i	nt
Oc1c(CN2CCCCC2)cc(Br)c2cccnc12	i	i	i	51	i
CCc1ccc(/C=N/NC(=O)c2c[nH]c3ccccc23)s1	i	i	i	55	i
C(/C=C/c1ccccn1)=C\c1ccccc1	i	nt	nt	51	nt
O=C1CC(Cc2ccccc2)C(=O)N1Cc1ccco1 (stereo not drawn)	i	i	87.4	i	i
C[C@H](NC(=O)c1ncn2c1c(=O)[nH]c1ccccc12)c1ccccc1	nt	nt	nt	i	nt
Cc1cc(F)cc(-c2cc(C(=O)NCC3CCCCC3)[nH]n2)c1	nt	nt	nt	i	nt
CC1(C(=O)Nc2ccc(Cl)c(C(F)(F)F)c2)Cc2c(-c3ccc(C(N)=O)cc3)ccnc2O1 (stereo not drawn)	nt	nt	nt	i	nt
CCc1ccc(C2=NN(C(=O)OC)C(O)(C(F)(F)F)C2)cc1 (stereo not drawn)	i	i	73	55	i
